Assay outcomes from PubChem BioAssay.
PvdQ inh – P. aeruginosa PvdQ acylase inhibition; purified PvdQ acylase, fluorescence plate reader; inhibition, % at 10 µM; 340,000 tested, 0.063% active; AID 488965; in the data active means inhibition above about 30%, passing the limit was not always enough; inconclusive means no clear call, values can overlap the other calls;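 further: 0% = vehicle neutral wells and 100% = reference inhibitor wells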
dFosB activator – activators of mouse delta FosB homodimer. P13346. purified delta FosB, TAMRA-CDK5 oligo fluorescence polarization; percent of positive-control signal above neutral wells. activation, % at 25 µM. 340,000 tested, 0.99% active. AID 493131;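 active means mean activation above about 17%, with every replicate also reaching it, limit read from the data, passing the limit was not always enough; inconclusive means only one of the two conditions met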
Target sequence (P13346 whole entry, looked up): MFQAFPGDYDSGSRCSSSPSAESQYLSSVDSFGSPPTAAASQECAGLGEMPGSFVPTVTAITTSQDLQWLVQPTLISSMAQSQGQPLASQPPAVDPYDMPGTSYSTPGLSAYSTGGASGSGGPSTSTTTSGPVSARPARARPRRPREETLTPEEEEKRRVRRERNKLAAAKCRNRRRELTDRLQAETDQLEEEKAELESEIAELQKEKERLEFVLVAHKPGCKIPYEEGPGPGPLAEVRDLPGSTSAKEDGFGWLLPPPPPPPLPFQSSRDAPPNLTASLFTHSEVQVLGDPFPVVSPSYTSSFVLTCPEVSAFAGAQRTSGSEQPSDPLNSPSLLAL
Ecoli rRNA inh – inhibits bacterial ribosomal RNA function over humanized ribosomes; E. coli WT GFP vs humanized-ribosome RFP mutants, fluorescence, 24 h; stronger effect = lower value; DMSO median 0, no signal -100; GFP signal change (wild-type ribosome), % (concentration not given with the values); 350,000 tested, 1.6% active; AID 720706;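 active means significant combined selectivity score with lowered wild-type GFP, culture density cut under 30%, mutant RFP and density less affected; inactive means any of these conditions unmet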
SR-BI DiI-HDL act – SR-BI HDL lipid transfer activation; CHO ldlA[mSR-BI] cells, DiI-HDL uptake fluorescence, 3 h; 100 = double the neutral-control signal; activation, % at 12.5 µM; 320,000 tested, 0.096% active; AID 504775;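 active means mean replicate activation of at least 60% and every replicate at or above 60%; inconclusive means mean or all-replicate condition met, but not both; inactive means mean below 60% and not all replicates reaching 60%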;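 further: 0% = median plate neutral-control signal and 100% = twice that signal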
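system = CHO ldlA[mSR-BI] cells, LDL receptor-null, SR-BI overexpressing | medium = Ham's F12 with 0.5% BSA, HEPES 25 mM, pH 7.4 | probe or stimulus = DiI-HDL 10 µg/mL | compound dosing = single-point compound dose | incubation = compound exposure 3 h, 37 °C | technique = DiI fluorescence, bottom read | read-out = cell-associated DiI fluorescence as measure of HDL uptake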
SR-BI DiI inh – inhibitors of mouse SR-BI mediated HDL lipid uptake | Q61009 | ldlA[mSR-BI] CHO cells, DiI-HDL uptake fluorescence, 3 h | inhibition, % at 12.5 µM | 320,000 tested, 0.96% active | AID 488896;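 active means mean replicate inhibition of at least 70% and a set share of replicates each scoring 70 or more; inconclusive means meets just one of the two criteria; inactive means fails both criteria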;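 further: 0% = median of neutral control wells and 100% = median of positive control wells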
Xi reactivation – X-chromosome reactivation activator; XiGFP mouse fibroblasts, % GFP-positive cells imaging, 3 d; cells co-treated with 5-aza-dC sensitizer; scaled so ellipticine positive control = 100%; activation, % at 7.58 µM; 360,000 tested, 0.055% active;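 active means mean normalized replicate activation at least 10% and every replicate at or above 10%; inconclusive means only one of the two criteria met; inactive means mean below 10% and not all replicates reach 10%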;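 further: 0% = median of on-plate neutral control wells and 100% = ellipticine 6 µM median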
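material = 68-5-11 XiGFP fibroblast line | medium = DMEM plus 5-aza-dC sensitizer | schedule = 3 days compound exposure | benchmarks = positive control ellipticine, 6 µM final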
AID977621 – wild-type E. coli growth inhibition versus H69 humanized strain – H69 mutant RFP, wild-type GFP, cherry-pick, dose response | shares compounds with Ecoli rRNA inh | 1,900 tested, under 10 active | fluorescence, 24 h | AID 977621 | activity change, negative = inhibition at 50 µM;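 active means Wild-type ribosome reporter drop at least double the humanized mutant ribosome reporter drop, growth loss under a set limit; inconclusive means no clear call, values can overlap the other calls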;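 further: wild-type GFP and H69 mutant RFP strains grown together 50/50 in each well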
AID977628 – E. coli growth inhibition, wild-type GFP versus h24 humanized RFP strain, dose response, h24 mutant RFP vs wild-type GFP, cherry-pick. shares compounds with Ecoli rRNA inh. E. coli WT GFP strain growth, fluorescence, 24 h. activity change, negative = inhibition at 50 µM. 1,900 tested, under 10 active;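 active means compound lowering the normal-ribosome reporter at least twice as much as the humanized-ribosome reporter, growth loss under a set limit; inconclusive means no clear call, values can overlap the other calls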;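 further: wild-type GFP and h24 humanized RFP strains co-cultured 1 to 1 per well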
Numbers without * were called inactive; ? = inconclusive; . = not tested or not shown. An excerpt weighted towards active compounds, which were near 2.6% of everything screened.

SMILES | PvdQ inh | dFosB activator | Ecoli rRNA inh | SR-BI DiI-HDL act | SR-BI DiI inh | Xi reactivation | AID977621 | AID977628
CCOC(=O)c1sc(NC(=O)CN2CCN(c3ccccc3)CC2)nc1C | -4 | -4 | -20* | -12 | 12 | 0 | . | -19
CC(=O)c1c(C)nn(CC(O)COc2ccc3c(c2)CCC3)c1C (stereo not given) | 9 | -4 | -22* | -10 | 10 | . | -16 | .
COc1cccc(NC(=O)C(C)SCc2ccccc2)c1 (stereo not given) | -6 | -5 | -25* | 9 | -9 | 0 | -0.15 | 0.99
Cc1ccc(CSc2ncnc3onc(C)c23)cc1 | -12 | -2 | 7 | 0 | 0 | 0 | . | .
COc1ccc(CC(=O)NC(C)c2ccc3ccccc3c2)cc1 (stereo not given) | 3 | -4 | -23* | 4 | -4 | 0 | . | ?
C[C@@H]1NS(=O)(=O)c2c(F)cccc2O[C@@H]1c1ccccc1 | . | . | -22* | . | . | 0 | . | ?
CCOC(=O)c1cc2c(ccn2C)n1CC(=O)Nc1ccc(F)cc1 | 6 | 9 | 12 | 18 | -18 | 1 | . | .
COc1ccc(NC(=O)Nc2cccc3c2O[C@@H](CN(C)S(=O)(=O)c2ccc(Cl)cc2)[C@H](C)CN([C@H](C)CO)C3=O)cc1 | . | . | -4 | . | . | 0 | . | ?
Cc1c(NC(=O)Cn2nc(C(=O)O)c3ccccc3c2=O)c(=O)n(-c2ccccc2)n1C | -14 | -2 | . | -4 | 4 | . | . | .
COc1ccc(S(=O)(=O)N(C)C)cc1NC(=O)c1ccc2c(c1)NC(=O)C(C)S2 (stereo not given) | -6 | -20 | -21* | -13 | 13 | 0 | -0.9 | .
O=C(Cc1csc(Nc2nc(=S)[nH]c3ccccc23)n1)NCc1cccc(Cl)c1 | -6 | 4 | . | -30 | 30 | . | . | .
CCc1cc2ccc(OC)cc2nc1SCC(=O)N1CCN(C(=O)c2ccco2)CC1 | -10 | -28 | -26* | -32 | 32 | 0 | -21 | .
O=C(NCC(F)(F)F)[C@@H]1[C@@H](CO)[C@@H]2Cn3c(cccc3=O)[C@H]1N2C(=O)C1CC1 | . | . | 4 | . | . | 0 | . | .
Cc1noc(C)c1NC(=O)Nc1ccc2c(c1)C(=O)N([C@H](C)CO)C[C@H](C)[C@@H](CN(C)C(=O)Nc1ccc3c(c1)OCO3)OCCCC[C@H](C)O2 | . | . | -3 | . | . | 0 | -7.7 | ?
Clc1cccc(OCc2nc(-c3ccncc3)n[nH]2)c1 | -10 | -9 | -22* | -8 | 8 | 0 | -1.1 | .
CSc1nnnn1-c1ccc(Cl)cc1 | -11 | 7 | -32* | 9 | -9 | 0 | -18 | -18
COc1cc(/C=N/N=C(/N)c2nonc2N)cc(Br)c1OCc1ccccc1C | -16 | 14 | . | -63 | 63 | . | . | .
Nc1cc(-c2ccccc2)ccc1O | -11 | -6 | . | -7 | 7 | . | . | .
Clc1ccc(-c2cn(-c3ccccc3)c3[n+]2CCS3)cc1 | -16 | 1 | -18* | 2 | -2 | 0 | -12 | ?
Cc1onc(-c2ccccc2)c1C(=O)Oc1ccccc1 | . | . | -29* | . | . | 0 | -3.3 | -3
C[C@@H]1CN([C@H](C)CO)C(=O)c2cccc(NC(=O)NC3CCCCC3)c2O[C@H]1CN(C)C(=O)Nc1cccc2ccccc12 | . | . | -6 | . | . | -1 | . | .
O=C(N/N=C/c1cccc(OC(=O)c2ccccc2Cl)c1)c1cccnc1 | 1 | -27 | -5 | -7 | 7 | 0 | . | .
C#CCOCCOCCOCCNc1nc(N2CCN(C(=O)[C@H](CCC(=O)O)n3cc(C(N)CO)nn3)CC2)nc(N2CCN(C(=O)[C@H](Cc3cc4ccccc4[nH]3)n3cc(C(N)[C@H](C)CC)nn3)CC2)n1 (stereo not given in full) | -16 | 1 | . | 15 | -15 | . | . | .
CCCN1C[C@@H](C)[C@H](OC)CN(C)C(=O)c2ccc(NC(=O)c3ccc4c(c3)OCO4)cc2OC[C@H]1C | . | . | -5 | . | . | 0 | . | .
